Measured values published in ChEMBL document CHEMBL1122433, “1-(4-Aminobenzyl)-and 1-(4-aminophenyl)isoquinoline derivatives: synthesis and evaluation as potential irreversible cyclic nucleotide phosphodiesterase inhibitors” (J Med Chem, 1983).

Assays:
[1] = biological target: Phosphodiesterase 1 (Bos taurus, UniProt Q01061+P14100); assay: Inhibitory activity against cyclic nucleotide phosphodiesterase in bovine heart carried out at 37 C with cAMP […] as substrate.; assay type: tissue-based
Outline: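 Crude bovine heart phosphodiesterase containing protein activator and calcium. Assay used 1 µM cAMP substrate with separation of 5'-AMP on Dowex resin. Time and protein adjusted to keep hydrolysis under 25%. I50 interpolated from at least five inhibition values against log inhibitor concentration (10^-7 to 10^-4 M). Triplicate assays, 3-5 experiments, mean ± standard error.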

[2] = biological target: T1, Phosphodiesterase 1 (Rattus norvegicus, UniProt Q63421+Q9EPR9+Q01066); assay: Inhibition of Ca-dependent phosphodiesterase from Rat cerebral cortex using 1 uM cAMP; assay type: tissue-based
Outline: (§1)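 Calcium-dependent enzyme from female Sprague-Dawley rat (200-250 g) cerebral cortex crude extract, taken by Sephadex G-200 gel filtration. Activity measured by polyacrylamide-boronate affinity gel chromatography with 1 µM cAMP or cGMP as substrate. Time and protein adjusted to keep hydrolysis under 25%. I50 interpolated from at least five inhibition values against log inhibitor concentration (10^-7 to 10^-4 M). Triplicate assays, 3-5 experiments, mean ± standard error.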

[3] = biological target: T1, Phosphodiesterase 1; assay: Inhibition of Ca-dependent phosphodiesterase from Rat cerebral cortex using 1 uM cGMP; assay type: tissue-based; outline: as §1
[4] = biological target: T2, Phosphodiesterase 1 (Rattus norvegicus) (UniProt Q63421+Q9EPR9+Q01066); assay: Inhibition of Ca-dependent phosphodiesterase from rat cerebral cortex with 1 uM cGMP without compound, after pre-incubation with 2 or 25 uM (negative control); assay type: functional, tissue-based; set-up: scale not given: the % may be the effect or the level left
Outline: (§2)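 Purified calcium-dependent enzyme from rat cerebral cortex (Sephadex G-200 fraction) preincubated with inhibitor at the stated concentration. It was then diluted 1000-fold and assayed with 1 µM cGMP by polyacrylamide-boronate gel chromatography. Assays ran either without further drug or with drug re-added at the preincubation concentration. Activity was compared with enzyme preincubated without inhibitor.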

[5] = biological target: T2, Phosphodiesterase 1 (Rattus norvegicus); assay: Inhibition of Ca-dependent phosphodiesterase from rat cerebral cortex at 25 uM with 1 uM cGMP, after pre-incubation at 25 uM; assay type: functional, tissue-based; set-up: scale not given: the % may be the effect or the level left; outline: as §2
[6] = biological target: T2, Phosphodiesterase 1 (Rattus norvegicus); assay: Inhibition of Ca-dependent phosphodiesterase from rat cerebral cortex at 2 uM with 1 uM cGMP, after pre-incubation at 2 uM; assay type: functional, tissue-based; set-up: scale not given: the % may be the effect or the level left; outline: as §2

C=CC(=O)Nc1ccc(-c2nccc3cc(OC)c(OC)cc23)cc1 gave an I50 [1] of 12 µM, an I50 [2] of 10 µM and an I50 [3] of 30 µM. It also gave an Activity [4] of 103% and an Activity [5] of 50%.

In the case of COC(=O)/C=C\C(=O)Nc1ccc(Cc2nccc3cc(OC)c(OC)cc23)cc1, the I50 [1] is reported as 4 µM.

Compound COc1cc2ccnc(Cc3ccc(N)cc3)c2cc1OC has an I50 [1] of 7.7 µM.

Work on COc1cc2ccnc(Cc3ccc(N(CCCl)CCCl)cc3)c2cc1OC yielded an I50 [1] of 5.3 µM.

COC(=O)/C=C\C(=O)Nc1ccc(-c2nccc3cc(OC)c(OC)cc23)cc1 showed an I50 [1] of 5.3 µM, an I50 [2] of 1.7 µM and an I50 [3] of 1.1 µM. For the same compound, the Activity [4] was 99% and the Activity [6] was 14%.

With COc1cc2ccnc(-c3ccc(NC(=O)CCl)cc3)c2cc1OC the I50 [1] was 5 µM, the I50 [2] was 2.3 µM and the I50 [3] was 6.8 µM. It also gave an Activity [4] of 105% and an Activity [6] of 19%.

COC(=O)/C=C/C(=O)Nc1ccc(-c2nccc3cc(OC)c(OC)cc23)cc1 showed an I50 [1] of 14 µM, an I50 [2] of 35 µM and an I50 [3] of over 100 µM. For the same compound, the Activity [4] was 100% and the Activity [5] was 104%.

Work on C=CC(=O)Nc1ccc(Cc2nccc3cc(OC)c(OC)cc23)cc1 yielded an I50 [1] of 10 µM.

Work on COc1cc2ccnc(-c3ccc(NCCCl)cc3)c2cc1OC yielded an I50 [1] of 3.5 µM, an I50 [2] of 2.9 µM and an I50 [3] of 12 µM. The Activity [4] was 102% and the Activity [6] was 21%.

For COc1cc2ccnc(-c3ccc(N)cc3)c2cc1OC, the I50 [1] was 7.4 µM, the I50 [2] was 3.4 µM and the I50 [3] was 2.1 µM. For the same compound, the Activity [4] was 103% and the Activity [6] was 16%.

In the case of COc1cc2ccnc(Cc3ccc(NC(=O)CCl)cc3)c2cc1OC, the I50 [1] is reported as 3.9 µM.

COc1cc2ccnc(Cc3ccc(NCCCl)cc3)c2cc1OC showed an I50 [1] of 4.1 µM.

With COC(=O)/C=C/C(=O)Nc1ccc(Cc2nccc3cc(OC)c(OC)cc23)cc1 the I50 [1] was 8 µM.

With COc1cc2ccnc(-c3ccc(N(CCCl)CCCl)cc3)c2cc1OC the I50 [1] was 5.2 µM, the I50 [2] was 7.3 µM and the I50 [3] was 15 µM. It also gave an Activity [4] of 100% and an Activity [5] of 45%.

Work on COc1ccc(Cc2nccc3cc(OC)c(OC)cc23)cc1OC [PAPAVERINE] yielded an I50 [1] of 8.8 µM, an I50 [2] of 12 µM and an I50 [3] of 21 µM.
